The record followed here is ChEMBL document CHEMBL2146366, “Discovery of microsomal triglyceride transfer protein (MTP) inhibitors with potential for decreased active metabolite load compared to dirlotapide” (Bioorg Med Chem Lett, 2011).

Each structure is given as a SMILES string.

For data set [1], the system named is Rattus norvegicus. Nature of the data set: Antiobesity activity in high fat diet-induced obese Sprague-Dawley rat assessed as reduction in body weight at 10 mg/kg, po administered daily for 3 days relative to dirlotapide. Also on record: scale not given: the % may be the effect or the level left. The format is functional.
For data set [2], the system named is Rattus norvegicus. Nature of the data set: Antiobesity activity in high fat diet-induced obese Sprague-Dawley rat assessed as reduction of triglyceride accumulation in liver at 10 mg/kg, po administered daily for 3 days relative to dirlotapide. The format is functional. Also on record: scale not given: the % may be the effect or the level left. In outline:
(§1)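 Male Sprague–Dawley rats (~300 g, n = 5 per group) were acclimatized for seven days to a high-fat diet (45% kcal from fat). They received three consecutive daily oral gavage doses 1.5 h before the dark cycle. Vehicle was SEDDS:H2O 10:90, with SEDDS made of Miglyol 812 10%, triacetin 30%, polysorbate 80 20% and Capmul MCM 30%. Food intake was recorded during dosing, and liver TG was measured afterwards, both against vehicle.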

The test system of data set [3] is Rattus norvegicus. Put plainly: Antiobesity activity in high fat diet-induced obese Sprague-Dawley rat assessed as reduction of food intake at 1 mg/kg, po administered daily for 3 days relative to dirlotapide. It counts as functional. Also on record: scale not given: the % may be the effect or the level left. In outline: as §1
Data set [4] deals with Rattus norvegicus. Put plainly: Antiobesity activity in high fat diet-induced obese Sprague-Dawley rat assessed as reduction in body weight at 1 mg/kg, po administered daily for 3 days relative to dirlotapide. The format is functional. Also on record: scale not given: the % may be the effect or the level left.
Data set [5] relates to Rattus norvegicus. Put plainly: Antiobesity activity in high fat diet-induced obese Sprague-Dawley rat assessed as reduction of food intake at 30 mg/kg, po administered daily for 3 days relative to dirlotapide. It counts as functional. Also on record: scale not given: the % may be the effect or the level left. In outline: as §1
The subject of data set [6] is Rattus norvegicus. Put plainly: Antiobesity activity in high fat diet-induced obese Sprague-Dawley rat assessed as reduction of food intake at 100 mg/kg, po administered daily for 3 days relative to dirlotapide. The format is functional. Set-up: scale not given: the % may be the effect or the level left. In outline:
as §1

The test system of data set [7] is Rattus norvegicus. Put plainly: Antiobesity activity in high fat diet-induced obese Sprague-Dawley rat assessed as reduction in body weight at 100 mg/kg, po administered daily for 3 days relative to dirlotapide. Also on record: scale not given: the % may be the effect or the level left. The format is functional.
Data set [8] relates to Rattus norvegicus. Nature of the data set: Antiobesity activity in po dosed high fat diet-induced obese Sprague-Dawley rat assessed as reduction of food intake administered daily for 3 days. It counts as functional. To be noted: 72 h, read-out: MED. In outline: as §1
Data set [9] concerns Rattus norvegicus. Put plainly: Antiobesity activity in po dosed high fat diet-induced obese Sprague-Dawley rat assessed as reduction of body weight administered daily for 3 days. It counts as functional. The conditions noted are these: 72 h, read-out: MED.
In data set [10] the test system is Rattus norvegicus. Put plainly: Antiobesity activity in high fat diet-induced obese Sprague-Dawley rat assessed as reduction of food intake at 10 mg/kg, po administered with 25% SDD formulation daily for 3 days relative to control. Set-up: scale not given: the % may be the effect or the level left. The format is functional. In outline: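 Three-day oral dosing study in male Sprague–Dawley rats (~300 g, n = 5 per group) fed a high-fat diet (45% kcal from fat). Animals received daily gavage doses 1.5 h before the dark cycle. Compound was given as a spray-dried dispersion made by spray drying compound with hydroxypropylmethylcellulose acetate succinate. Food intake was recorded during dosing and liver TG measured afterwards, both against vehicle.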

Data set [11] has as its system Rattus norvegicus. Put plainly: Antiobesity activity in high fat diet-induced obese Sprague-Dawley rat assessed as reduction in body weight at 10 mg/kg, po administered with 25% SDD formulation daily for 3 days relative to control. It counts as functional. Set-up: scale not given: the % may be the effect or the level left.
Data set [12] deals with Rattus norvegicus. Put plainly: Drug metabolism in rat assessed as formation of 2-(4'-tert-butylbiphenyl-2-ylcarboxamido)-N-(2-(methylamino)-2-oxo-1-phenylethyl)quinoline-6-carboxamide at 30 mg/kg, po administered as single dose. The format is ADME, organism-based. Set-up: dose 30 mg/kg, route oral. The conditions noted are these: in vivo.
Data set [13] has as its system Rattus norvegicus. Nature of the data set: Toxicity in high fat diet-induced obese Sprague-Dawley rat assessed as change in serum ALT level at 3 mg/kg, po qd for 7 days relative to control. It counts as organism-based. Also on record: dose 3 mg/kg, route oral. To be noted: in vivo, 168 h. In outline:
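Seven-day study in high-fat-diet rats. Compound was given once daily by mouth as a spray-dried dispersion, with vehicle controls. Serum ALT was measured alongside food intake, body weight, liver TG and systemic exposure (AUC). ALT is expressed as % change versus vehicle, with significance set at P ≤ 0.05.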

The nature of data set [14]: AUC in high fat diet-induced obese Sprague-Dawley rat at 3 mg/kg, po qd for 7 days. It counts as ADME, organism-based. Also on record: dose 3 mg/kg, route oral. The conditions noted are these: plasma. In outline: (§2)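 Seven-day rat study: once-daily oral dosing at 3, 10 or 30 mg/kg, with 1, 3 and 100 mg/kg also used for one series. Compounds were given as spray-dried dispersions in hydroxypropylmethylcellulose acetate succinate. Food intake, body weight, liver TG and serum ALT were measured against vehicle. Systemic exposure was reported as AUC (ng h/mL). Significance versus vehicle was set at P ≤ 0.05.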

Data set [15] can be described thus: AUC in high fat diet-induced obese Sprague-Dawley rat at 30 mg/kg, po qd for 7 days. It counts as ADME, organism-based. Set-up: dose 30 mg/kg, route oral. To be noted: plasma. In outline: as §2
Data set [16] concerns Rattus norvegicus. Put plainly: Drug metabolism in rat assessed as formation of 2-(2'-(6-(2-((4-fluorobenzyl)(methyl)amino)-2-oxo-1-phenylethylcarbamoyl)quinolin-2-ylcarbamoyl)biphenyl-4-yl)-2-methylpropanoic acid at 30 mg/kg, po administered as single dose. The format is ADME, organism-based. Set-up: dose 30 mg/kg, route oral. To be noted: in vivo.
Data set [17] deals with Rattus norvegicus. Put plainly: Antiobesity activity in high fat diet-induced obese Sprague-Dawley rat assessed as reduction of triglyceride accumulation in liver at 3 mg/kg, po qd for 7 days relative to control. Also on record: scale not given: the % may be the effect or the level left. The format is functional. In outline: as §2
Data set [18] has as its system Rattus norvegicus. Put plainly: Antiobesity activity in high fat diet-induced obese Sprague-Dawley rat assessed as reduction of body weight at 30 mg/kg, po qd for 7 days. It counts as functional. Also on record: scale not given: the % may be the effect or the level left. In outline:
as §2

The test system of data set [19] is Rattus norvegicus. Nature of the data set: Antiobesity activity in high fat diet-induced obese Sprague-Dawley rat assessed as reduction of food intake at 3 mg/kg, po qd for 7 days relative to control. Set-up: scale not given: the % may be the effect or the level left. The format is functional. In outline: as §2
For data set [20], the system named is Rattus norvegicus. Put plainly: Antiobesity activity in high fat diet-induced obese Sprague-Dawley rat assessed as triglyceride accumulation in liver at 30 mg/kg, po administered daily for 3 days relative to control. The format is functional. In outline:
as §1

Data set [21] has as its system Rattus norvegicus. Nature of the data set: Antiobesity activity in high fat diet-induced obese Sprague-Dawley rat assessed as reduction in body weight at 30 mg/kg, po administered daily for 3 days relative to control. The format is functional. Set-up: scale not given: the % may be the effect or the level left.
Data set [22] has as its system Rattus norvegicus. Nature of the data set: Antiobesity activity in high fat diet-induced obese Sprague-Dawley rat assessed as reduction of food intake at 30 mg/kg, po administered daily for 3 days relative to control. It counts as functional. Also on record: scale not given: the % may be the effect or the level left. In outline: as §1
For data set [23], the system named is Rattus norvegicus. Nature of the data set: Antiobesity activity in high fat diet-induced obese Sprague-Dawley rat assessed as reduction in body weight at 3 mg/kg, po administered daily for 3 days relative to control. The format is functional. Set-up: scale not given: the % may be the effect or the level left.
Data set [24] has as its system Rattus norvegicus. Nature of the data set: Antiobesity activity in high fat diet-induced obese Sprague-Dawley rat assessed as reduction in body weight at 1 mg/kg, po administered daily for 3 days relative to control. Set-up: scale not given: the % may be the effect or the level left. The format is functional.

`CN(Cc1ccc(F)cc1)C(=O)[C@@H](NC(=O)c1ccc2nc(NC(=O)c3ccccc3-c3ccc(C(C)(C)C)cc3)ccc2c1)c1ccccc1`: the Activity amounted to 97% in the data set with Rattus norvegicus [1]; 120% with Rattus norvegicus [2]; 5% with Rattus norvegicus [3]; 25% in the data set with Rattus norvegicus [4]; 37% in the data set on Rattus norvegicus [5]; 35% in the data set with Rattus norvegicus [6]. The Activity with Rattus norvegicus [7] was 75%; in the data set with Rattus norvegicus [10], 33%; in the data set with Rattus norvegicus [11], 96%; with Rattus norvegicus [13], 168%; with Rattus norvegicus [17], 43%; in the data set with Rattus norvegicus [18], 220%. Further, the Activity was 25% in the data set on Rattus norvegicus [19]; 102% in the data set on Rattus norvegicus [20]; 89% in the data set with Rattus norvegicus [21]; 41% in the data set with Rattus norvegicus [22]; 67% in the data set with Rattus norvegicus [23]; 32% in the data set with Rattus norvegicus [24]. For the same molecule, the minimal effective dose in the data set with Rattus norvegicus [8] and in the data set on Rattus norvegicus [9] was 3 mg/kg each time. The Drug metabolism result with Rattus norvegicus [12] and in the data set with Rattus norvegicus [16] was “Active” throughout. Further, the AUC at 168 h in data set [14] is 12 ng·h/mL; in data set [15] it was 65 ng·h/mL.

In general, AUC refers to concentration integrated over time.
